Calls of active or inactive are those of the source. The calls are words filed in the database; no cut-off is given here. Residues, ends and D or L forms follow the SMILES beside them. *: point of attachment. BODIPY(FL) = CC1=CC(C)=[N+]2C1=Cc1ccc(CCC(=O)*)n1[B-]2(F)F; Propyl(3-PMe3+) = C[P+](C)(C)CCC*; CH2CH2P(+)Me3 = C[P+](C)(C)CC*
Experiments:
[1] = Drug uptake in membrane containing structure of human MCF7 cells at 20 uM after 3 hrs by DAPI/rhodamine phalloidin staining-based fluorescence microscopic method; assay type: ADME, cell membranes; conditions: mcf7, 3 h
Summary of the method: (§1)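 MCF7 cells incubated with 20 μM BODIPY-Fl-labelled peptides (label coupled at the N-terminus) using a slightly modified literature protocol. Nuclei counterstained with DAPI and actin cytoskeleton with rhodamine phalloidin. Imaged by fluorescence microscopy; green, blue and red channels merged to localise peptide. Free BODIPY ligand served as control for green signal.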

[2] = Drug uptake in nucleus of human MCF7 cells at 20 uM after 3 hrs by DAPI/rhodamine phalloidin staining-based fluorescence microscopic method; assay type: ADME, subcellular; conditions: mcf7, 3 h
Summary of the method: (§2)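 Peptides labelled at the N-terminus with BODIPY-Fl; MCF7 cells incubated with 20 μM labelled peptide by a modified literature protocol. Imaged by fluorescence microscopy with DAPI for nuclei and rhodamine phalloidin for cytoskeleton. Green, blue and red images were merged to localise the peptide. Free BODIPY ligand served as a control for green signal.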

MCF7 = assay: Binding affinity to actin in human MCF7 cells at 20 uM after 3 hrs by DAPI/rhodamine phalloidin staining-based fluorescence microscopic method; assay type: cell-based; summary of the method: as §1
[3] = Drug uptake in cytoplasm of human MCF7 cells at 20 uM after 3 hrs by DAPI/rhodamine phalloidin staining-based fluorescence microscopic method; assay type: ADME, subcellular; conditions: mcf7, 3 h; summary of the method: as §2
[4] = Drug uptake in golgi apparatus of human MCF7 cells at 20 uM after 3 hrs by DAPI/rhodamine phalloidin staining-based fluorescence microscopic method; assay type: ADME, subcellular; conditions: mcf7, 3 h; summary of the method: as §2
[5] = Cytotoxicity against HEK293 cells assessed as cell viability at 512 uM after 24 hrs by Alamar blue assay relative to control; assay type: cell-based; conditions: human, read-out: Activity
Summary of the method: (§3)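 HEK 293 cells exposed to peptides (TFA salts, C-terminal amide, free N-terminus) at 256 and 512 μM; viability as percent, run in triplicate, reported as mean ± SEM.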

[6] = Cytotoxicity against HEK293 cells assessed as cell viability at 256 uM after 24 hrs by Alamar blue assay relative to control; assay type: cell-based; conditions: human, read-out: Activity; summary of the method: as §3
[7] = Hemolytic activity in horse erythrocytes at 512 uM after 1 hr relative to control; assay type: ADME, cell-based, Equus caballus, Erythrocyte; conditions: read-out: Activity
Summary of the method: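 Horse erythrocytes exposed to peptides (TFA salts, C-terminal amide, free N-terminus) at 512 μM; haemolysis as percent, triplicate determinations, reported as mean ± SEM.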

Escherichia coli = assay: Antibacterial activity against extended-spectrum beta-lactamases producing Escherichia coli clinical strain 64771 after overnight incubation by microbroth dilution assay; assay type: functional

Molecule	Drug uptake [2]	Activity (MCF7)	Drug uptake [3]	further results
CC[C@H](C)[C@H](NC(=O)[C@H](Cc1c[nH]c2ccccc12)NC(=O)[C@H](CSCC[P+](C)(C)C)NC(=O)[C@H](Cc1c[nH]c2ccccc12)NC(=O)[C@H](Cc1c[nH]c2ccccc12)NC(=O)[C@H](CSCC[P+](C)(C)C)NC(=O)[C@H](CSCC[P+](C)(C)C)NC(=O)CCc1ccc2n1[B-](F)(F)[N+]1=C(C)C=C(C)C1=C2)C(=O)N[C@@H](CSCC[P+](C)(C)C)C(=O)N[C@@H](Cc1c[nH]c2ccccc12)C(N)=O.O=C([O-])C(F)(F)F.O=C([O-])C(F)(F)F.O=C([O-])C(F)(F)F.O=C([O-])C(F)(F)F ({BODIPY(FL)}-C(CH2CH2P(+)Me3)C(CH2CH2P(+)Me3)WWC(CH2CH2P(+)Me3)WIC(CH2CH2P(+)Me3)W-NH2)				Drug uptake [1]: Active
CC[C@H](C)[C@H](NC(=O)[C@H](Cc1c[nH]c2ccccc12)NC(=O)[C@H](CSCC[P+](C)(C)C)NC(=O)[C@H](Cc1c[nH]c2ccccc12)NC(=O)[C@H](Cc1c[nH]c2ccccc12)NC(=O)[C@H](CSCCC[P+](C)(C)C)NC(=O)[C@H](CSCC[P+](C)(C)C)NC(=O)CCc1ccc2n1[B-](F)(F)[N+]1=C(C)C=C(C)C1=C2)C(=O)N[C@@H](CSCCC[P+](C)(C)C)C(=O)N[C@@H](Cc1c[nH]c2ccccc12)C(N)=O.O=C([O-])C(F)(F)F.O=C([O-])C(F)(F)F.O=C([O-])C(F)(F)F.O=C([O-])C(F)(F)F ({BODIPY(FL)}-C(CH2CH2P(+)Me3)C(Propyl(3-PMe3+))WWC(CH2CH2P(+)Me3)WIC(Propyl(3-PMe3+))W-NH2)	Not Active	Active	Active	
CC1=CC(C)=[N+]2C1=Cc1ccc(CCC(=O)N[C@@H](CSCC[P+](C)(C)C)C(=O)N[C@@H](Cc3ccccc3)C(=O)N[C@@H](Cc3ccccc3)C(=O)N[C@@H](CSCC[P+](C)(C)C)C(=O)N[C@@H](Cc3ccccc3)C(=O)N[C@@H](Cc3ccccc3)C(=O)N[C@@H](CSCC[P+](C)(C)C)C(=O)N[C@@H](Cc3ccccc3)C(=O)N[C@@H](Cc3ccccc3)C(=O)N[C@@H](CSCC[P+](C)(C)C)C(N)=O)n1[B-]2(F)F.O=C([O-])C(F)(F)F.O=C([O-])C(F)(F)F.O=C([O-])C(F)(F)F.O=C([O-])C(F)(F)F ({BODIPY(FL)}-C(CH2CH2P(+)Me3)FFC(CH2CH2P(+)Me3)FFC(CH2CH2P(+)Me3)FFC(CH2CH2P(+)Me3)-NH2)	Active			Drug uptake [4]: Active
CC[C@H](C)[C@H](NC(=O)[C@H](Cc1c[nH]c2ccccc12)NC(=O)[C@H](CSCCC[P+](C)(C)C)NC(=O)[C@H](Cc1c[nH]c2ccccc12)NC(=O)[C@H](Cc1c[nH]c2ccccc12)NC(=O)[C@H](CSCCC[P+](C)(C)C)NC(=O)[C@H](CSCCC[P+](C)(C)C)NC(=O)CCC1=[N+]2C(=Cc3c(C)cc(C)n3[B-]2(F)F)C=C1)C(=O)N[C@@H](CSCCC[P+](C)(C)C)C(=O)N[C@@H](Cc1c[nH]c2ccccc12)C(N)=O.O=C([O-])C(F)(F)F.O=C([O-])C(F)(F)F.O=C([O-])C(F)(F)F.O=C([O-])C(F)(F)F ({BODIPY(FL)}-C(Propyl(3-PMe3+))C(Propyl(3-PMe3+))WWC(Propyl(3-PMe3+))WIC(Propyl(3-PMe3+))W-NH2)	Not Active	Active	Active	
CC1=CC(C)=[N+]2C1=Cc1ccc(CCC(=O)N[C@@H](CSCCC[P+](C)(C)C)C(=O)N[C@@H](Cc3ccccc3)C(=O)N[C@@H](Cc3ccccc3)C(=O)N[C@@H](CSCCC[P+](C)(C)C)C(=O)N[C@@H](Cc3ccccc3)C(=O)N[C@@H](Cc3ccccc3)C(=O)N[C@@H](CSCCC[P+](C)(C)C)C(=O)N[C@@H](Cc3ccccc3)C(=O)N[C@@H](Cc3ccccc3)C(=O)N[C@@H](CSCCC[P+](C)(C)C)C(N)=O)n1[B-]2(F)F.O=C([O-])C(F)(F)F.O=C([O-])C(F)(F)F.O=C([O-])C(F)(F)F.O=C([O-])C(F)(F)F ({BODIPY(FL)}-C(Propyl(3-PMe3+))FFC(Propyl(3-PMe3+))FFC(Propyl(3-PMe3+))FFC(Propyl(3-PMe3+))-NH2)	Active	Active		
H-KRWWKWIRW-NH2				viability at 24 h, 512 µM [5]: 0%; viability at 24 h, 256 µM [6]: 2%; hemolysis at 1 h, 512 µM [7]: 14.3%; MIC (Escherichia coli): 1.5 µM
